# Source: ChEMBL document CHEMBL1154414, “In vitro and in vivo activities of T-705 against arenavirus and bunyavirus infections” (Antimicrob Agents Chemother, 2007)
# Calls of active or inactive are those of the source. The rule behind the calls is not given here.
# Legend:
# Pichinde virus [1] = test: Antiviral activity against Pichinde virus An 4763 infected Syrian golden hamster assessed as survival at 50 mg/kg, po twice daily for 7 days administered 24 hrs post viral-challenge; assay type: functional, organism-based; design: dose 50 mg/kg
# Punta Toro virus [2] = test: Antiviral activity against 500 PFU Punta Toro virus Adames infected C57BL/6 mouse assessed as animals with detectable virus level in serum at 75 mg/kg, po twice daily administered 4 hrs before viral challenge measured on day 4 of viral infection; assay type: functional
# Procedure, shortened: (§1)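 T-705 was suspended in 0.4% carboxymethylcellulose and given by oral gavage twice daily. Mice were infected subcutaneously with PTV. Five mice per group (10 placebo) were sacrificed on day 3 or 4. Liver homogenate or serum was serially diluted onto triplicate LLC-MK2 monolayers, and CPE was read at 6–8 days. The detection limit was 2.8 log10 CCID50 per 0.1 g liver or 0.1 ml serum.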
# Punta Toro virus [3] = test: Antiviral activity against 5000 PFU Punta Toro virus Adames infected C57BL/6 mouse assessed as survival at 30 mg/kg, po twice daily for 5 days 24 hrs post viral challenge; assay type: functional
# Procedure, shortened: (§2)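 PTV was inoculated subcutaneously into mice in groups of 15 (25–30 placebo). Dosing was by oral gavage twice daily for 5–7 days, with T-705 suspended in 0.4% CMC and ribavirin in saline. Remaining animals were observed 21–28 days for survival and day of death. Test doses had first been checked for tolerance in uninfected animals.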
# Punta Toro virus [4] = test: Antiviral activity against 500 PFU Punta Toro virus Adames infected C57BL/6 mouse assessed as mean day of death at 25 mg/kg, po twice daily for 5 days administered 4 hrs before viral challenge; assay type: functional
# Procedure, shortened: (§3)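 Groups of 15 mice (25–30 placebo) were inoculated subcutaneously with PTV. Drug in 0.4% carboxymethylcellulose was given by oral gavage twice daily.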
# Punta Toro virus [5] = test: Antiviral activity against Punta Toro virus Adames infected Syrian golden hamster assessed as mean viral titer per 0.1 mL of serum at 60 mg/kg, po twice daily administered 4 hrs before viral challenge measured on day 4 of viral infection; assay type: functional
# Punta Toro virus [6] = test: Antiviral activity against 500 PFU Punta Toro virus Adames infected C57BL/6 mouse assessed as mean serum ALT levels at 10 mg/kg, po twice daily administered 4 hrs before viral challenge measured on day 3 of viral infection; assay type: functional
# Procedure, shortened: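 Subcutaneous PTV infection was followed by oral gavage twice daily with drug suspended in 0.4% CMC. Serum was collected from 5 sacrificed mice per group (10 placebo) on day 3 or 4. ALT activity was measured by kinetic assay, and sham-infected mice set the baselines.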
# Punta Toro virus [7] = test: Antiviral activity against 500 PFU Punta Toro virus Adames infected C57BL/6 mouse assessed as animals with detectable virus level in liver at 200 mg/kg, po twice daily administered 4 hrs before viral challenge measured on day 4 of viral infection; assay type: functional; procedure, shortened: as §1
# Pichinde virus [8] = test: Antiviral activity against Pichinde virus An 4763 infected Syrian golden hamster assessed as survival at 60 mg/kg, po twice daily for 7 days administered 4 hrs before viral-challenge; assay type: functional
# Punta Toro virus [9] = test: Antiviral activity against Punta Toro virus Adames infected Syrian golden hamster assessed as mean viral titer per 0.1 mL of serum at 15 mg/kg, po twice daily administered 4 hrs before viral challenge measured on day 4 of viral infection; assay type: functional
# Punta Toro virus [10] = test: Antiviral activity against 500 PFU Punta Toro virus Adames infected C57BL/6 mouse assessed as survival at 25 mg/kg, po twice daily for 5 days administered 4 hrs before viral challenge; assay type: functional, organism-based; design: dose 25 mg/kg; procedure, shortened: as §2
# Punta Toro virus [11] = test: Antiviral activity against 500 PFU Punta Toro virus Adames infected C57BL/6 mouse assessed as mean viral titer per 0.1 g of liver at 30 mg/kg, po twice daily administered 4 hrs before viral challenge measured on day 3 of viral infection; assay type: functional
# Procedure, shortened: (§4)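 Mice were infected subcutaneously with PTV and dosed by oral gavage twice daily; 5 per group (10 placebo) were killed on day 3 or 4. Liver homogenate or serum was serially diluted onto triplicate LLC-MK2 monolayers, and CPE was read 6–8 days later. 50% endpoints gave log10 CCID50 per 0.1 g liver or 0.1 ml serum. Detection range was 2.8–9.5; undetectable samples were assigned <2.8.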
# Punta Toro virus [12] = test: Antiviral activity against 500 PFU Punta Toro virus Adames infected C57BL/6 mouse assessed as mean day of death at 100 mg/kg, po twice daily for 5 days administered 4 hrs before viral challenge; assay type: functional; procedure, shortened: as §3
# Junin virus = test: Antiviral activity against Junin virus Candid-1 assessed as reduction of 1 log10 unit viral titer yields after 7 to 8 days; assay type: functional; conditions: Mammarenavirus juninense
# Punta Toro virus [13] = test: Antiviral activity against 500 PFU Punta Toro virus Adames infected C57BL/6 mouse assessed as mean day of death at 10 mg/kg, po twice daily for 5 days administered 4 hrs before viral challenge; assay type: functional; procedure, shortened: as §3
# Punta Toro virus [14] = test: Antiviral activity against 500 PFU Punta Toro virus Adames infected C57BL/6 mouse assessed as mean viral titer per 0.1 mL of serum at 30 mg/kg, po twice daily administered 4 hrs before viral challenge measured on day 3 of viral infection; assay type: functional; procedure, shortened: as §4
# Punta Toro virus [15] = test: Antiviral activity against 500 PFU Punta Toro virus Adames infected C57BL/6 mouse assessed as mean viral titer per 0.1 mL of serum at 100 mg/kg, po twice daily administered 4 hrs before viral challenge measured on day 4 of viral infection; assay type: functional; procedure, shortened: as §4
# Punta Toro virus [16] = test: Antiviral activity against 500 PFU Punta Toro virus Adames infected C57BL/6 mouse assessed as animals with detectable virus level in serum at 25 mg/kg, po twice daily administered 4 hrs before viral challenge measured on day 4 of viral infection; assay type: functional; procedure, shortened: as §1
# Punta Toro virus [17] = test: Antiviral activity against 500 PFU Punta Toro virus Adames infected C57BL/6 mouse assessed as mean serum ALT levels at 50 mg/kg, po twice daily administered 4 hrs before viral challenge measured on day 4 of viral infection; assay type: functional
# Procedure, shortened: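 C57BL/6 mice received subcutaneous PTV, then oral gavage twice daily for 5–7 days. T-705 was given in 0.4% CMC and ribavirin in saline. Five mice per group (10 placebo) were killed on day 3 or 4, and serum was collected. ALT activity was measured by kinetic assay. Three sham-infected mice set baselines.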
# Punta Toro virus [18] = test: Antiviral activity against Punta Toro virus Adames infected Syrian golden hamster assessed as mean serum ALT levels at 15 mg/kg, po twice daily administered 4 hrs before viral challenge measured on day 4 of viral infection; assay type: functional
# Pichinde virus [19] = test: Antiviral activity against Pichinde virus An 4763 infected Syrian golden hamster assessed as inhibition of liver damage at 20 mg/kg, po twice daily for 7 days administered 24 hrs post viral-challenge measured on day 7 of viral infection; assay type: functional, organism-based; design: dose 20 mg/kg
# Pichinde virus [20] = test: Antiviral activity against Pichinde virus An 4763 infected Syrian golden hamster assessed as mean viral titer per 0.1 g of liver at 60 mg/kg, po twice daily for 7 days administered 4 hrs before viral-challenge measured on day 7 of viral infection; assay type: functional
# Punta Toro virus [21] = test: Antiviral activity against 500 PFU Punta Toro virus Adames infected C57BL/6 mouse assessed as mean day of death at 30 mg/kg, po twice daily for 5 days administered 4 hrs before viral challenge; assay type: functional; procedure, shortened: as §3
# [22] = tested on: Sandfly fever Naples virus; test: Antiviral activity against Sandfly fever Naples virus assessed as reduction of 1 log10 unit viral titer yields after 3 to 5 days; assay type: functional
# Punta Toro virus [23] = test: Antiviral activity against 500 PFU Punta Toro virus Adames infected C57BL/6 mouse assessed as animals with detectable virus level in serum at 5 mg/kg, po twice daily administered 4 hrs before viral challenge measured on day 3 of viral infection; assay type: functional; procedure, shortened: as §1
# Punta Toro virus [24] = test: Antiviral activity against 500 PFU Punta Toro virus Adames infected C57BL/6 mouse assessed as animals with detectable virus level in liver at 10 mg/kg, po twice daily administered 4 hrs before viral challenge measured on day 3 of viral infection; assay type: functional; procedure, shortened: as §1
structure (smiles),measurement,setting,value
NC(=O)c1ncn([C@@H]2O[C@H](CO)[C@@H](O)[C@H]2O)n1 [RIBAVIRIN],Activity,Pichinde virus [1],Active
same,Activity,Punta Toro virus [2],20%
NC(=O)c1nc(F)cnc1O [FAVIPIRAVIR],Activity,Punta Toro virus [3],90%
same,Activity,Punta Toro virus [4],>21 days
same,log10CCID50,Punta Toro virus [5],<3.8
same,Activity,Punta Toro virus [6],501 IU/L
same,Activity,Punta Toro virus [7],0%
same,Activity,Pichinde virus [8],90%
same,log10CCID50,Punta Toro virus [9],<4.1
same,Activity,Punta Toro virus [10],Active
same,log10CCID50,Punta Toro virus [11],<2.8
same,Activity,Punta Toro virus [12],>21 days
same,EC90,Junin virus,7 µM
same,Activity,Punta Toro virus [13],5 days
same,log10CCID50,Punta Toro virus [14],<5.2
same,log10CCID50,Punta Toro virus [15],<2.8
same,Activity,Punta Toro virus [16],20%
same,Activity,Punta Toro virus [17],41 IU/L
same,Activity,Punta Toro virus [18],204 IU/L
same,Activity,Pichinde virus [19],Active
same,log10CCID50,Pichinde virus [20],<2.8
same,Activity,Punta Toro virus [21],>21 days
same,EC90,[22],3 µM
same,Activity,Punta Toro virus [23],100%
same,Activity,Punta Toro virus [24],0%
